Data on 16 compounds can be found in ChEMBL document CHEMBL1135125, “Cytotoxic alpha-bromoacrylic derivatives of low molecular weight” (Bioorg Med Chem Lett, 2002).

Broadly, the IC50 is the concentration that gives 50% inhibition. By T/C is commonly meant the result in the treated group divided by that in the control group, in per cent. What is called Papp is a coefficient for how fast a substance crosses the barrier. A high value points to ready permeation.

Test [1] concerns L1210. Description: In vitro cytotoxicity against L1210 murine leukemia cells after 48 hr of continuous exposure. In kind it is functional, cell-based. The conditions noted are these: Mus musculus, L1210, 48 h. In short, it runs like this:
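L1210 murine leukaemia cells (from NCI) under continuous drug exposure for 48 h; IC50 taken from dose–response curves, mean±SE of at least two experiments.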

The subject of test [2] is Mus musculus. Description: Median survival time of mice injected with L1210 cells intravenously versus untreated mice at an optimal (non toxic) dose of 50 mg/kg. It is filed as functional. The conditions noted are these: route intravenous.
Test [3] deals with Caco-2. Description: Caco-2 cell permeability coefficient was determined after 120 min of incubation. It is filed as functional, cell-based. The conditions noted are these: Homo sapiens. In a few lines: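 Caco-2 cells grown 21 days on permeable polycarbonate transwell filters; apparent permeability coefficient measured after 120 min incubation per a published method; total compound recovery calculated at end of experiment.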
(In general: Caco-2 monolayers are a common model of the intestinal barrier.)

The test system of test [4] is Mus musculus. As to the kind of experiment: Median survival time of mice injected with L1210 cells intravenously versus untreated mice at an optimal (non toxic) dose of 100 mg/kg. In kind it is functional. The conditions noted are these: route intravenous.
In test [5] the test system is Mus musculus. As to the kind of experiment: Median survival time of mice injected with L1210 cells intravenously versus untreated mice at an optimal (non toxic) dose of 25 mg/kg. It is filed as functional. Conditions: route intravenous.
Test [6] has as its system Mus musculus. Description: Median survival time of mice injected with L1210 cells intravenously versus untreated mice at an optimal (non toxic) dose of 12.5 mg/kg. It is filed as functional. The conditions noted are these: route intravenous.
The test system of test [7] is Mus musculus. As to the kind of experiment: Median survival time of mice injected with L1210 cells intraperitoneally versus untreated mice at an optimal (non toxic) dose of 12.5 mg/kg. In kind it is functional. Conditions: route intraperitoneal.

`C=C(Br)C(=O)Nc1ccc(F)cc1` registered a half-inhibitory concentration (IC50) in test [1] of 0.0586 µM. The same compound came in with a T/C in test [2] of 100%. In the case of `C=C(Br)C(=O)Nc1cc(C(=O)NCCC(=N)N)n(C)c1`, the apparent permeability (Papp) in test [3] was 0.69 ×10⁻⁶ cm/s. Moreover, in test [1], the 50% inhibitory concentration (IC50) was greater than 2.5 µM. In test [1], `C=C(Br)C(=O)Nc1cc(C(=O)Nc2cc(C(=O)NCCN=C(N)N)n(C)c2)n(C)c1` showed an IC50 greater than 0.5 µM. `C=C(Br)C(=O)Nc1cc(C(=O)NCCC#N)n(C)c1` yielded an IC50 in test [1] of 0.0519 µM. This compound also came in with a T/C in test [4] of 100%. On to `C=C(Br)C(=O)Nc1cc(C(=O)Nc2cc(C(=O)Nc3cc(C(=O)NCCN=C(N)N)n(C)c3)n(C)c2)n(C)c1`, for which the midpoint of inhibition in test [1], the IC50, lay at 0.027 µM. Take `C=C(Br)C(=O)Nc1cc(C(=O)Nc2ccccc2)n(C)c1`: the apparent permeability (Papp) in test [3] was 1.2 ×10⁻⁶ cm/s. The same compound registered an IC50 in test [1] of 0.043 µM. This compound registered a T/C in test [5] of 100%. In test [3], `C=C(F)C(=O)Nc1cc(C(=O)Nc2ccccc2)n(C)c1` came in with a Papp of 39.6 ×10⁻⁶ cm/s. Besides, the half-inhibitory concentration (IC50) in test [1] is greater than 5 µM. Take `C=C(Br)C(=O)Nc1cc(C(=O)Nc2cc(C(=O)Nc3cc(C(=O)Nc4cc(C(=O)NCCC(=N)N)n(C)c4)n(C)c3)n(C)c2)n(C)c1`: in test [3], the Papp is 38.2 ×10⁻⁶ cm/s. For `C=C(Br)C(=O)Nc1ccc(N(C)C)cc1.Cl`, in test [1], the IC50 is 0.054 µM. For the same compound, the T/C in test [5] is recorded as 100%. `C=C(F)C(=O)Nc1cc(C(=O)Nc2cc(C(=O)Nc3cc(C(=O)Nc4cc(C(=O)NCCC(=N)N)n(C)c4)n(C)c3)n(C)c2)n(C)c1` registered an IC50 in test [1] greater than 0.8 µM. With `C=C(Br)C(=O)Nc1ccc(C(=N)N)cc1`, the apparent permeability (Papp) in test [3] was found to be 3.9 ×10⁻⁶ cm/s. Further, the IC50 in test [1] was greater than 5 µM. The compound `C=C(Br)C(=O)Nc1cc(C(=O)Nc2cc(C(=O)Nc3cc(C(=O)Nc4cc(C(=O)NCCN=C(N)N)n(C)c4)n(C)c3)n(C)c2)n(C)c1` yielded an IC50 in test [1] of 0.0018 µM. In test [1], `C=C(Br)C(=O)Nc1ccccc1` yielded an IC50 of 0.0368 µM. The compound further gave a T/C in test [6] of 117%. With `C=CC(=O)Nc1cc(C(=O)Nc2cc(C(=O)Nc3cc(C(=O)Nc4cc(C(=O)NCCC(=N)N)n(C)c4)n(C)c3)n(C)c2)n(C)c1`, the concentration for half-maximal inhibition (IC50) in test [1] was determined as 2 µM. Consider `C=C(Br)C(=O)Nc1cc(C(=O)Nc2cc(C(=O)Nc3cc(C(=O)NCCC(=N)N)n(C)c3)n(C)c2)n(C)c1.Cl`, for which the Papp in test [3] stood at 15.2 ×10⁻⁶ cm/s. The same compound showed a T/C in test [7] of 175%. In test [3], `C=C(Br)C(=O)Nc1cc(C(=O)Nc2cc(C(=O)NCCC(=N)N)n(C)c2)n(C)c1` had an apparent permeability coefficient (Papp) of 5.58 ×10⁻⁶ cm/s. The IC50 in test [1] worked out at 1.3 µM.
